An excerpt weighted towards active compounds, which were near 3.8% of everything screened.
Yeast lifespan up: extends the lifespan of yeast | 130,000 compounds, 0.68% hits | S. cerevisiae growth with nicotinamide, OD615; deaD strain in restrictive glucose medium | inhibition of the nicotinamide effect, % at 10 µM;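 active = inhibition above a set limit, placed 3 SD over the median of all compounds, cut at about 26% in these data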;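 note: 0% = nicotinamide-treated wells and 100% = cells grown without nicotinamide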
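Assay system: engineered S. cerevisiae DeaD replicative-lifespan strain, galactose-grown log-phase cells; medium: restrictive CSMM-D dextrose medium; also added: nicotinamide, 1.5 mM, co-present with compound; schedule: 48 h compound exposure at 30 °C, humidified; detection: absorbance at 615 nm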
RAM inhibit: inhibitors of the yeast RAM network; S. cerevisiae dse1pr::URA3 reporter, 5-FOA growth OD615, 2 d; analog-sensitive cbk1-as2 kinase mutant strain; inhibition, % at 50 µM; 190,000 compounds, 1.8% hits; AID 868;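 active = inhibition above a set limit, 3 SD over mean compound inhibition, cut at about 8.4% in these data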;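 note: 0% = DMSO-only wells with no growth and 100% = 10 µM 1-NA-PP1 full growth; inhibition rescues growth on 5-FOA so higher OD means more RAM inhibition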
Measles CPE: protection of cells from measles virus | Measles virus-infected cells, CPE protection, absorbance | protection (pct of control), % at 4 µM | 140,000 compounds, 1.5% hits | AID 841; in the data active = protection mostly above about 24%, no sharp cut-off; inactive = mostly below about 26%
BB579 growth dn: reduces growth of yeast BB579 in restrictive medium; S. cerevisiae BB579 growth, OD615, 48 h; inhibition, % at 10 µM; 140,000 compounds, 0.51% hits; AID 804;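 active = inhibition above a set limit, 3 SD over the mean compound inhibition, cut at about 44% in these data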
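Assay system: S. cerevisiae DeaD strain BB579 yeast. Medium: CSMM-D restrictive synthetic medium containing dextrose (glucose). Times: 4 h cell preincubation, 48 h compound exposure, 30 °C humidified. Signal: OD615 turbidity measurement. Benchmarks: positive control amphotericin B 10 µg/mL.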
* = called active by the depositor.

How did CC(C)c1ccccc1OCC(=O)NCC(c1cccs1)N1CCOCC1 (stereo not drawn) do in these assays?
Yeast lifespan up: -3; RAM inhibit: 1; Measles CPE: 29*; BB579 growth dn: -29

What do the screens show for `O=C(OCC#CCSc1nc2ccccc2o1)c1cc2ccccc2o1`?
RAM inhibit: 10*; Measles CPE: 5; BB579 growth dn: -48

Results for N#C/C(=C\c1ccc([N+](=O)[O-])o1)c1nc2ccccc2[nH]1 ?
Yeast lifespan up: 21; RAM inhibit: 2; Measles CPE: 0; BB579 growth dn: 67*

How did CCc1ccc(CC2S/C(=C(\C#N)C(C)=O)NC2=O)cc1 (stereo not drawn) do in these assays?
Yeast lifespan up: 44*; RAM inhibit: 3; Measles CPE: 31; BB579 growth dn: -3

Results for Cc1cccc2sc(NC(=O)CCn3cccc3)nc12 ?
RAM inhibit: 3

What do the screens show for `Cc1ccccc1OCC(=O)N/N=C/c1ccco1`?
Yeast lifespan up: -15; RAM inhibit: 2; Measles CPE: 45*; BB579 growth dn: -37

Results for S=C(NCCc1ccccc1)NCc1cccs1 ?
Yeast lifespan up: -6; RAM inhibit: 0; Measles CPE: 3; BB579 growth dn: 14

How did CCS(=O)(=O)C1=NN2C(=N)/C(=C\c3ccc(SCc4ccco4)o3)C(=O)N=C2S1 do in these assays?
RAM inhibit: 11*

What do the screens show for `CC(=C/c1ccccc1)/C=C1/SC(N2CCOCC2)=NC1=O`?
Yeast lifespan up: -29; RAM inhibit: 1; Measles CPE: 6; BB579 growth dn: -22

How did CC(CNC(=O)CC(C)(C)C)NC(=O)CC(C)(C)C (stereo not drawn) do in these assays?
RAM inhibit: 0; Measles CPE: 18; BB579 growth dn: -5

What do the screens show for `COc1ccc(N2CCN(C(=S)Nc3ccc(C)cc3)CC2)cc1`?
RAM inhibit: 3

Results for O=C(Nc1ccc(Br)cc1)c1ccc(Br)c(S(=O)(=O)Nc2cccnc2)c1 ?
Yeast lifespan up: -3; RAM inhibit: 6; Measles CPE: 46*; BB579 growth dn: -19

How did O=C(CCC(=O)N/N=C/c1ccccc1O)NCc1ccccc1 do in these assays?
Yeast lifespan up: 7; RAM inhibit: 1; Measles CPE: 7; BB579 growth dn: -37

Results for COc1ccc(S(=O)(=O)n2oc(=O)cc2-c2ccccc2)cc1 ?
Yeast lifespan up: 32; RAM inhibit: 0; Measles CPE: 4; BB579 growth dn: 21

What do the screens show for `CCOC(=O)C1=C(CC)Nc2ccccc2N=C1NC(=O)c1oc2ccccc2c1C`?
RAM inhibit: 4

Results for COC(=O)CCCCC(=O)C1C(=O)CC(C)(C)C(C(=O)OC)C1=O (stereo not drawn) ?
Yeast lifespan up: 36; RAM inhibit: 0; Measles CPE: 7; BB579 growth dn: -67

How did O=C(Nc1ccn(Cc2ccccc2F)n1)c1ccc(COc2cccc(Br)c2)cc1 do in these assays?
Yeast lifespan up: 0; RAM inhibit: 11*; Measles CPE: 12; BB579 growth dn: -22

Results for COc1cccc(-c2csc(N3CCN(C(=S)Nc4ccccc4C)CC3)n2)c1 ?
RAM inhibit: 6

What do the screens show for `O=C(Cc1c2ccccc2nc2ccccc12)c1ccccc1`?
Yeast lifespan up: 4; RAM inhibit: 0; Measles CPE: 20*; BB579 growth dn: -31

How did O=S(=O)(/N=C/c1c(O)ccc2ccccc12)c1cccs1 do in these assays?
Yeast lifespan up: 30*; RAM inhibit: -1; Measles CPE: 9; BB579 growth dn: -20

What do the screens show for `CCN(CC)S(=O)(=O)c1cc(NC(=O)CCNC(=O)c2ccccc2Cl)ccc1C`?
Yeast lifespan up: 3; RAM inhibit: 2; Measles CPE: 5; BB579 growth dn: -14

Results for CC(C)N(C(=O)C[n+]1ccsc1N)c1ccccc1 ?
RAM inhibit: 2

Results for Cc1cc(OCC(=O)OCC(=O)Nc2cc(C(F)(F)F)ccc2N2CCOCC2)ccc1Cl ?
Yeast lifespan up: -4; RAM inhibit: 9.1*; Measles CPE: 10; BB579 growth dn: -37

What do the screens show for `CCCCC(=O)Nc1ccc(C(=O)NNC(=S)NC(=O)c2cccs2)cc1`?
Yeast lifespan up: 36*; RAM inhibit: 0; Measles CPE: 10; BB579 growth dn: -23

Results for COc1ccc(-c2csc(N(CC3CCCO3)C(=O)c3ccccc3)n2)cc1 (stereo not drawn) ?
RAM inhibit: 5

What do the screens show for `CCC(=O)NC(=S)NNC(=O)c1ccc(NC(=O)c2ccccc2)cc1`?
RAM inhibit: 6

Results for O=P(c1ccccc1)(c1ccccc1)c1nc(-c2ccccc2)oc1NCc1ccccc1 ?
RAM inhibit: 8

How did O=C(Nc1nc2ccccc2n1CCN1CCOCC1)c1ccc(COc2ccccc2Br)o1 do in these assays?
RAM inhibit: -1

Results for CCCn1nnc(NC(=O)C(C)Oc2ccc(Cl)cc2Cl)n1 (stereo not drawn) ?
Yeast lifespan up: -19; RAM inhibit: 1; Measles CPE: 47*; BB579 growth dn: -5

Results for COC(=O)Cc1cc(OC)c(OC)cc1S(=O)(=O)N(C)C ?
RAM inhibit: 4

How did Cc1nc2c3ccccc3[nH]c(=O)n2n1 do in these assays?
RAM inhibit: 0; Measles CPE: 68*; BB579 growth dn: -34

How did CCOC(=O)C1(Cc2ccc(Cl)cc2)CCN(C(=O)c2ccoc2)CC1 do in these assays?
RAM inhibit: -1

How did CCn1ncc(Br)c1C(=O)Nc1sc2c(c1C(N)=O)CCC2 do in these assays?
Yeast lifespan up: -18; RAM inhibit: 2; Measles CPE: 33*; BB579 growth dn: -14

How did CC(c1ccccc1F)n1cc(C(=O)NCCCc2nc3ccccc3[nH]2)nn1 (stereo not drawn) do in these assays?
RAM inhibit: 1

Results for CCN1CCCC1CNC(=O)C(=O)NCCc1ccc(OC)c(OC)c1 (stereo not drawn) ?
RAM inhibit: 0

How did CCOC(=O)CNc1nc(C(C)(C)C)nc2c1nnn2Cc1ccccc1Cl do in these assays?
Yeast lifespan up: 2; RAM inhibit: 10*; Measles CPE: 20; BB579 growth dn: -12

Results for O=C(COC(=O)c1cc(Cl)ccc1[N+](=O)[O-])Nc1cccc2ccccc12 ?
Yeast lifespan up: -5; RAM inhibit: 5; Measles CPE: 5; BB579 growth dn: -30

How did CCOc1ccc(C(=O)NCC(C)CN(C)C)cc1OCC (stereo not drawn) do in these assays?
Yeast lifespan up: -15; RAM inhibit: 0; Measles CPE: 31*; BB579 growth dn: -31
